Columns and labels:
A549 (human) = assay: Induction of apoptosis in human A549 cells assessed as early apoptotic cells at 2 uM after 24 hrs by Annexin V-FITC/PI dual staining based flow cytometry (reference value: 0.3%)
A549 [1] = assay: Induction of apoptosis in human A549 cells after 24 hrs by Annexin V-FITC/PI dual staining based flow cytometry; format: functional, cell-based
MDA-MB-231 [2] = assay: Disruption of mitochondrial membrane potential in human MDA-MB-231 cells after 48 hrs by Rhodamine-123 staining based spectrofluorometry; format: functional, cell-based
Procedure, shortened: (§1)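 Cells were seeded at 5×10^5 cells/mL overnight and treated with 0.5, 1 and 2 µM compound; the methods say 24 h and the results text says 48 h. Trypsinised cells were washed and stained with rhodamine-123 (2 µM in PBS) for 30 min at room temperature in the dark, washed and read by spectrofluorometer. Data are mean ± SD of three independent experiments.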

MDA-MB-231 [3] = assay: Cell cycle arrest in human MDA-MB-231 cells assessed as accumulation at G0/G1 phase at 2 uM after 24 to 48 hrs by propidium iodide staining based flow cytometry (reference value: 74.4%); format: functional
Procedure, shortened: (§2)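 Cells were seeded at 1×10^6 per well and treated 24 h later with 0.5, 1 or 2 µM compound; DMSO-treated cells served as control. Methods give harvest at 48 h (floating plus trypsinised cells); the figure legend says 24 h. Cells were fixed in 70% ethanol for 30 min at 4 °C and stained with PI, Triton X-100 and RNase A for 15 min in the dark. 10000 events were counted by flow cytometry.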

A549 [4] = assay: Induction of apoptosis in human A549 cells assessed as necrotic cells at 1 uM after 24 hrs by Annexin V-FITC/PI dual staining based flow cytometry (reference value: 5.2%); format: functional
MDA-MB-231 [5] = assay: Cytotoxicity against human MDA-MB-231 cells assessed as growth inhibition after 72 hrs by MTT assay; format: functional, cell-based; details: MDA-MB-231, 72 h
Procedure, shortened: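 Cells in RPMI 1640 (PC-3, A549, MDA-MB-231) or DMEM (U87MG, MCF-7) with 10% FBS, passages 4-10, were seeded at 3000-5000 per well and left 24 h. Compounds in DMSO/medium were added for 72 h; DMSO served as control. MTT (5 mg/mL) was added for 4 h and formazan dissolved in DMSO. Absorbance was read at 570 nm minus 630 nm. % inhibition was taken versus DMSO, with IC50 by probit; mean ± SD of three experiments in triplicate.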

MDA-MB-231 [6] = assay: Antimigratory activity in human MDA-MB-231 cells at 0.5 to 2 uM measured after 24 to 48 hrs by wound healing assay; format: functional, cell-based
Procedure, shortened: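 Wound-healing assay. Cells were seeded at 5×10^5 per well and grown 24 h to a confluent monolayer, then scratched once across the middle with a sterile pipette tip and washed twice with PBS. Compound was added at 0.5, 1 and 2 µM. Wound closure was photographed by phase-contrast microscopy at 0, 24 and 48 h in three or more random fields.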

MDA-MB-231 [7] = assay: Induction of apoptosis in human MDA-MB-231 cells assessed as necrotic cells at 2 uM after 24 hrs by Annexin V-FITC/PI dual staining based flow cytometry (reference value: 1.9%); format: functional
MDA-MB-231 [8] = assay: Induction of apoptosis in human MDA-MB-231 cells assessed as necrotic cells at 1 uM after 24 hrs by Annexin V-FITC/PI dual staining based flow cytometry (reference value: 1.9%); format: functional
MDA-MB-231 [9] = assay: Cell cycle arrest in human MDA-MB-231 cells assessed as accumulation at G2/M phase at 0.5 uM after 24 to 48 hrs by propidium iodide staining based flow cytometry (reference value: 20.2%); format: functional
Procedure, shortened: as §2

A549 [10] = assay: Cell cycle arrest in human A549 cells assessed as accumulation at S phase at 1 uM after 24 to 48 hrs by propidium iodide staining based flow cytometry (reference value: 18.3%); format: functional
Procedure, shortened: as §2

MDA-MB-231 [11] = assay: Induction of apoptosis in human MDA-MB-231 cells assessed as late apoptotic cells at 0.5 uM after 24 hrs by Annexin V-FITC/PI dual staining based flow cytometry (reference value: 6.2%); format: functional
A549 [12] = assay: Induction of apoptosis in human A549 cells assessed as early apoptotic cells at 0.5 uM after 24 hrs by Annexin V-FITC/PI dual staining based flow cytometry (reference value: 5.3%); format: functional
MDA-MB-231 [13] = assay: Cell cycle arrest in human MDA-MB-231 cells assessed as accumulation at G0/G1 phase at 0.5 uM after 24 to 48 hrs by propidium iodide staining based flow cytometry (reference value: 74.4%); format: functional
Procedure, shortened: as §2

A549 [14] = assay: Induction of apoptosis in human A549 cells assessed as viable cells at 0.5 uM after 24 hrs by Annexin V-FITC/PI dual staining based flow cytometry (reference value: 85%); format: functional; details: A549, 24 h, read-out: Activity
A549 [15] = assay: Cell cycle arrest in human A549 cells assessed as accumulation at G0/G1 phase at 2 uM after 24 to 48 hrs by propidium iodide staining based flow cytometry (reference value: 49.1%); format: functional
Procedure, shortened: as §2

MDA-MB-231 [16] = assay: Cytotoxicity against human MDA-MB-231 cells assessed as inhibition of colony formation after 24 hrs by methylene blue staining-based assay; format: functional, cell-based
Procedure, shortened: (§3)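 Clonogenic assay. Cells were plated at 500 per well and allowed to adhere 24 h. Compound was added at 0.1, 1 and 10 µM for 24 h, then medium was replaced and cells grown a further 14 days. Colonies were fixed with 4% paraformaldehyde, stained with 0.5% methylene blue in PBS for 30 min, rinsed and photographed.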

MDA-MB-231 [17] = assay: Cell cycle arrest in human MDA-MB-231 cells assessed as accumulation at S phase at 2 uM after 24 to 48 hrs by propidium iodide staining based flow cytometry (reference value: 4.6%); format: functional
Procedure, shortened: as §2

A549 [18] = assay: Cytotoxicity against human A549 cells assessed as inhibition of colony formation after 24 hrs by methylene blue staining-based assay; format: functional, cell-based
Procedure, shortened: as §3

MDA-MB-231 [19] = assay: Cell cycle arrest in human MDA-MB-231 cells assessed as accumulation at S phase at 1 uM after 24 to 48 hrs by propidium iodide staining based flow cytometry (reference value: 4.6%); format: functional
Procedure, shortened: as §2

MDA-MB-231 [20] = assay: Induction of apoptosis in human MDA-MB-231 cells assessed as early apoptotic cells at 1 uM after 24 hrs by Annexin V-FITC/PI dual staining based flow cytometry (reference value: 0.3%); format: functional
A549 [21] = assay: Induction of apoptosis in human A549 cells assessed as late apoptotic cells at 1 uM after 24 hrs by Annexin V-FITC/PI dual staining based flow cytometry (reference value: 4.5%); format: functional
A549 [22] = assay: Disruption of mitochondrial membrane potential in human A549 cells after 48 hrs by Rhodamine-123 staining based spectrofluorometry; format: functional, cell-based
Procedure, shortened: as §1

A549 [23] = assay: Cell cycle arrest in human A549 cells assessed as accumulation at G0/G1 phase at 1 uM after 24 to 48 hrs by propidium iodide staining based flow cytometry (reference value: 49.1%); format: functional
Procedure, shortened: as §2

MDA-MB-231 [24] = assay: Induction of apoptosis in human MDA-MB-231 cells assessed as early apoptotic cells at 0.5 uM after 24 hrs by Annexin V-FITC/PI dual staining based flow cytometry (reference value: 0.3%); format: functional
A549 [25] = assay: Cell cycle arrest in human A549 cells assessed as accumulation at G2/M phase at 2 uM after 24 to 48 hrs by propidium iodide staining based flow cytometry (reference value: 22.3 to 31%); format: functional
Procedure, shortened: as §2

In the case of `O=C1c2ccccc2Nc2ccccc2N1Cc1cn(Cc2ccccc2)nn1`, the Activity (A549 (human)) is reported as 19.3%, the Activity (A549 [1]) is reported as “Dose-dependent effect” and the Activity (MDA-MB-231 [2]) is reported as “Dose-dependent effect”. The Activity (MDA-MB-231 [3]) was 33.3%, the Activity (A549 [4]) was 1.9% and the IC50 (MDA-MB-231 [5]) was 730 nM. For the same molecule, the inhibition (MDA-MB-231 [6]) was “Dose-dependent effect”, the Activity (MDA-MB-231 [7]) was 2.5% and the Activity (MDA-MB-231 [8]) was 1.4%. The Activity (MDA-MB-231 [9]) was 22.3%, the Activity (A549 [10]) was 15.3% and the Activity (MDA-MB-231 [11]) was 10.1%. The Activity (A549 [12]) was 9.4%, the Activity (MDA-MB-231 [13]) was 73.6% and the viability at 0.5 µM (A549 [14]) was 75%. The Activity (A549 [15]) was 34.7%, the inhibition (MDA-MB-231 [16]) was “Dose-dependent effect” and the Activity (MDA-MB-231 [17]) was 5.5%. The inhibition (A549 [18]) was “Dose-dependent effect”, the Activity (MDA-MB-231 [19]) was 6.7% and the Activity (MDA-MB-231 [20]) was 14.2%. The Activity (A549 [21]) was 10.7%, the Activity (A549 [22]) was “Dose-dependent effect” and the Activity (A549 [23]) was 39.8%. For the same molecule, the Activity (MDA-MB-231 [24]) was 16.8% and the Activity (A549 [25]) was 51.3%.

From ChEMBL document CHEMBL3763097, “Synthesis and biological evaluation of 5,10-dihydro-11H-dibenzo[b,e][1,4]diazepin-11-one structural derivatives as anti-cancer and apoptosis inducing agents” (Eur J Med Chem, 2016)
